For assay [1], the species on record is Homo sapiens. Briefly: Inhibition of ADP induced platelet aggregation. The class given is functional. An outline of the steps: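 Human platelets with ADP as the aggregating stimulus. Each assay was run in triplicate at five inhibitor concentrations. The mean at each concentration was plotted and the IC50 was read graphically.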
In assay [2] the target is T1, Phosphodiesterase 3 (Homo sapiens, UniProt Q14432+Q13370). The experiment in a line: Inhibition of platelet cAMP phosphodiesterase.
The species entered for assay [3] is Canis familiaris. Briefly: Dose at which 50% maximal effect for cardiac force increase in dogs. It is filed as functional. As to conditions: Canis lupus familiaris, Heart. An outline of the steps:
(§1)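 Instrumented, anesthetized dogs. Cardiac force, heart rate and blood pressure response curves were plotted against dose. When n > 1, the mean at each dose level was plotted.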

Assay [4] is filed under the species Canis familiaris. Briefly: Dose at which 50% blood pressure decrease in dogs. It is filed as functional. Particulars: Canis lupus familiaris. An outline of the steps:
as §1

For assay [5], the species on record is Canis familiaris. The experiment in a line: Dose at which 50% heart rate increase in dogs. The class given is functional. Particulars: Canis lupus familiaris. An outline of the steps: as §1
Assay [6] concerns Canis familiaris. The experiment in a line: Percent maximum increase in cardiac force in anesthetized dogs using isoproterenol as agonist at 125 nmol/kg. The class given is functional, Canis lupus familiaris, Heart. The method in brief:
(§2)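 Instrumented, anesthetized dogs. Cardiac force rise from the test agent is expressed as a percent of the maximum cardiac force increase seen in the same animal with isoproterenol as agonist. N = number of experiments.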

Assay [7] deals with Canis familiaris. The experiment in a line: Percent maximum increase in cardiac force in anesthetized dogs using isoproterenol as agonist at 185 nmol/kg. The class given is functional, Canis lupus familiaris, Heart. An outline of the steps: as §2
In assay [8] the test system is Canis familiaris. Briefly: Percent maximum increase in cardiac force in anesthetized dogs using isoproterenol as agonist at 140 nmol/kg. It is filed as functional, Canis lupus familiaris, Heart. An outline of the steps:
as §2

In assay [9] the test system is Canis familiaris. The experiment in a line: Percent maximum increase in cardiac force in anesthetized dogs using isoproterenol as agonist at 75 nmol/kg. It is filed as functional, Canis lupus familiaris, Heart. The method in brief:
as §2

The test system of assay [10] is Canis familiaris. The experiment in a line: Percent maximum increase in cardiac force in anesthetized dogs using isoproterenol as agonist; inactive at all doses up to 1000 ug/kg. Particulars: Canis lupus familiaris; Heart. It is filed as functional, organism-based. The method in brief: as §2
The species entered for assay [11] is Homo sapiens. Briefly: Inhibition of ADP induced platelet aggregation; inactive. It is filed as functional.
In assay [12] the test system is Canis familiaris. The experiment in a line: Percent maximum increase in cardiac force in anesthetized dogs using isoproterenol as agonist at greater than 5000 nmol/kg. The class given is functional, Canis lupus familiaris, Heart.
Assay [13] has as its target T1, Phosphodiesterase 3. Briefly: Inhibition of human platelet cAMP phosphodiesterase at 100 uM.

The structures appear in SMILES notation. pIC50: −log10 of the molar value. Active and inactive are the calls of the source. The calls are words filed in the database; no cut-off is given here.

For orientation: pIC50 means the IC50 on a negative log10 scale, so that one unit is a factor of ten. A higher pIC50 goes with a low IC50. As a reminder, the IC50 is the concentration that gives 50% inhibition. On to `O=C1CN2Cc3ncccc3N=C2N1`, for which, in assay [1], the pIC50 was 4.60. For the same compound, the IC50 in assay [2] was determined as 30 µM.
Compound `Cc1c(Br)ccc2c1CN1C(=N2)NC(=O)C1C` (configuration not stated) displayed an IC50 in [2] of 0.07 µM.
The same measure, in the same setting: in the case of `O=C1CN2Cc3cc(Cl)ccc3N=C2N1` it was 1.5 µM; in that of `O=C1CN2Cc3cc(I)ccc3N=C2N1`, 0.52 µM.
A word on the ED50: it is the dose that gives a 50% effect, or the effect in half of the subjects. Low readings indicate an effect at a small dose, high ones a need for a large dose. Turning to `CC1CC(O)=NN=C1c1ccc(-n2ccnc2)cc1` (configuration not stated) [CI-930], the 50% effective dose (ED50) in [3], in [4] and in assay [5] was 0.1 µmol/kg throughout. In assay [6], the “Max CF response” value worked out at 72%.
Consider `O=C1CN2Cc3cc(-n4ccnc4)ccc3N=C2N1`, for which the figures for the ED50 in assay [3], in assay [4] and in assay [5] were 0.18 µmol/kg, 0.64 µmol/kg and 0.22 µmol/kg, respectively. Moreover, in [1], the pIC50 was 5.22. Also, the IC50 in [2] was found to be 0.6 µM. For the same compound, the “Max CF response” value in assay [7] is given as 63%.
Compound `O=C1CN2Cc3cc(N4CCCCC4)ccc3N=C2N1` came in with an IC50 in assay [2] of 0.15 µM.
In the case of `O=C1CN2Cc3cccnc3N=C2N1`, in [1], the pIC50 was 3.70. The IC50 in assay [2] amounted to 330 µM.
The like results for `O=C1CN2Cc3ccncc3N=C2N1` were, in that order, 4.59 and 26 µM.
The corresponding values for `O=C1CN2Cc3cc(OCCn4ccnc4)ccc3N=C2N1` are 4.40 and 2 µM.
`Cc1[nH]c(=O)c(C#N)cc1-c1ccncc1` [MILRINONE]: in assay [8], the “Max CF response” value amounted to 65%. Further, the ED50 worked out at 0.09 µmol/kg in assay [3], 0.59 µmol/kg in assay [4] and 0.19 µmol/kg in assay [5].
Turning to `CN(C(=O)CCCOc1ccc2c(c1)CN1CC(=O)NC1=N2)C1CCCCC1` [LIXAZINONE], the “Max CF response” value in assay [9] amounted to 71%. The ED50 was 0.02 µmol/kg in [3], 0.05 µmol/kg in assay [4] and 0.03 µmol/kg in assay [5].
As to `O=C1CN=C(Nc2ccc(-n3ccnc3)cc2)N1`, the “Max CF response” value in [10] was “inactive”. In addition, the IC50 entry was “Not Active” in assay [11] and 250 µM in assay [2].
For the compound `C[C@@H]1C(=O)NC2=Nc3cccc(Cl)c3CN21` [QUAZINONE], the half-maximal inhibitory concentration (IC50) in [2] stood at 0.24 µM.
Consider `O=C1CN2Cc3cc(O)ccc3N=C2N1`, for which the IC50 in assay [2] was 3.3 µM.
`O=C1CN2Cc3ccccc3N=C2N1` registered an IC50 in assay [2] of 8.8 µM.
For `O=C1CN2Cc3cnccc3N=C2N1`, the ED50 was 0.78 µmol/kg in [3], greater than 1 µmol/kg in assay [4] and greater than 1 µmol/kg in assay [5]. Moreover, in assay [1], the pIC50 was 4.34. In assay [2], this compound registered an IC50 of 18 µM. Moreover, the “Max CF response” value in [12] is reported as 27%.
What is called inhibition is the percentage by which the read-out fell short of the control. Read a high inhibition as a strong effect. For the compound `CCc1[nH]c(=O)[nH]c1C(=O)c1ccncc1` [PIROXIMONE], in [2], the 50% inhibitory concentration (IC50) is greater than 100 µM. The compound further showed an inhibition in assay [13] of 40%.
Compound `O=C1CN2Cc3cc(OCCCCCCn4ccnc4)ccc3N=C2N1` gave a pIC50 in assay [1] of 4.64. In assay [2], the IC50 came to 0.7 µM.
For the compound `O=C1CN2Cc3cc(OCc4ccccc4)ccc3N=C2N1`, the IC50 in [2] is 0.56 µM.

Source of the values: ChEMBL document CHEMBL1124004, “Inhibitors of cyclic AMP phosphodiesterase. 3. Synthesis and biological evaluation of pyrido and imidazolyl analogues of 1,2,3,5-tetrahydro-2-oxoimidazo[2,1-b]quinazoline” (J Med Chem, 1988).
